Measurements pooled from the literature.

SMILES	tested on	assay	system	setting	endpoint	value
O=c1ccc2nc3ccc(OCc4ccc([N+](=O)[O-])o4)cc3oc-2c1	Klebsiella pneumoniae	microbial growth	–	24 h	MIC	> 32 µg/mL
N.N.[Cl][Pt][Cl]	A2780	cell growth or viability, MTT	–	–	IC50	0.31 µM
Oc1c(Cl)cc(Cl)cc1-c1[nH]c(Cl)c(Cl)c1Cl	Streptococcus pneumoniae	microbial growth	ATCC49619	–	MIC	0.13 µM
COc1ccc(Nc2nn3c(-c4ccccc4)ccnc3c2C(=O)Nc2ccccc2)cc1	Caco-2	cell growth or viability, MTT	–	25 µg/mL, 48 h, serum-free	viability	56.6%
C[C@@H]1CN2c3c(cc4c(N5C(=O)OC[C@@H]5C)noc4c3F)CC3(C(=O)NC(=O)NC3=O)[C@H]2[C@H](C)O1	Klebsiella pneumoniae	microbial growth, broth dilution	ATCC10031	–	MIC	0.25 µg/mL
O=c1ccc2nc3ccc(O)cc3oc-2c1	Klebsiella pneumoniae	microbial growth	–	24 h	MIC	> 32 µg/mL
COc1ccc(-c2c(-c3ccc(C#N)c(F)c3)nc(N3CCC(N)CC3)n(C)c2=O)cc1F	TC-32	cell growth or viability, resazurin	–	–	IC50	36 µM
Cc1c2ccncc2c(C)c2c1[nH]c1ccccc12	Caco-2	cell growth or viability, SRB	–	72 h	GI50	4.91 µM
Oc1c(Br)cc(Br)cc1-c1[nH]c(Br)c(Br)c1Br	Streptococcus pneumoniae	microbial growth	ATCC49619	–	MIC	0.04 µM
